Rows were chosen to be rich in hits. Some 3% of all compounds tested hit in one or more screens of this group.
KLK7 zymogen act = activates the human kallikrein-7 zymogen | P49862 | purified proKLK7, EDANS-DABCYL substrate fluorescence; 100% is mature enzyme control, 0% vehicle | activation, % at 7 µM | 370,000 tested, 0.9% active;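 active = activation above the mean of all tested compounds plus 3 SD, computed per campaign excluding outliers beyond control limits, cut at about 13% in these data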
Target sequence (P49862 whole entry, looked up): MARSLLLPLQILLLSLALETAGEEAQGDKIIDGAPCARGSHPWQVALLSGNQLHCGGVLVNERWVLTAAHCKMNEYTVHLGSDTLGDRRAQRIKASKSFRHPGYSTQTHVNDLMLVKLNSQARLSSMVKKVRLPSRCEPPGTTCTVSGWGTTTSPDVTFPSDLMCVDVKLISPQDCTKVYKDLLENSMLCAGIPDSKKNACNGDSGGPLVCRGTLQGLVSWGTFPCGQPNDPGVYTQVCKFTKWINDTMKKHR
PLCb3 inh = inhibitors of human phospholipase C beta3; inhibition, % at 12.2 µM; Purified PLC-beta3, fluorogenic substrate, fluorescence; Q01970; 370,000 tested, 0.18% active; in the data active = inhibition above about 11%;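 also: 0% = median of compound wells on plate and 100% = full blocker control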
DDE Tn7 FP inh = DD(E)-Tn7 binding inhibition, primary FP screen | P02675 | FP displacement of FITC-Tn7 peptide from fibrin DD(E); 0% = median of compound wells per plate | inhibition, % at 8.3 µM | 370,000 tested, 0.13% active | AID 720508;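 active = inhibition above the mean of compounds falling within the control limits plus 3 SD of them, cut at about 14% in these data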;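 also: 0% = plate median of compound wells and 100% = 10 µM Aha-Tn7 peptide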
Target sequence (P02675 whole entry, looked up): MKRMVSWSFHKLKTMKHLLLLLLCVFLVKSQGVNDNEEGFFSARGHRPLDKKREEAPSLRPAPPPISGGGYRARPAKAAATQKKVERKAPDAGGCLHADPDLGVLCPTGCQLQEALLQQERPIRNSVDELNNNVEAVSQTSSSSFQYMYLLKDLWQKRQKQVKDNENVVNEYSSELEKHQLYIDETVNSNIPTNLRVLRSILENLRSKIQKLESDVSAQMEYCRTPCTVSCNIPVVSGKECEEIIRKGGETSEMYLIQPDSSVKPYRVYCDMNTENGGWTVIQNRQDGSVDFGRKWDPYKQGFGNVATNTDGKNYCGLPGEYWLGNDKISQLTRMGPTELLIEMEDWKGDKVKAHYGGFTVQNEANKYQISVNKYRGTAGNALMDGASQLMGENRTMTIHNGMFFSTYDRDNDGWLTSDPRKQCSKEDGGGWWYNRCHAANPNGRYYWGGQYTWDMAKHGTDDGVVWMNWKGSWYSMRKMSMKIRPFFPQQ
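Test system: human clot-derived fibrin DD(E) complex / Quantity: 2 µM final DD(E) protein / Incubation: 10 min plus 3 h, room temperature / Measured by: fluorescence polarization / Benchmarks: high control of 10 µM Aha-Tn7 peptide / Replicates: singlicate testing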
NRP1-CendR mod = modulators of CendR peptide binding to human neuropilin-1 | FAM-RPARPAR peptide binding to NRP-1, fluorescence polarization | inhibition, % at 25 µM | 360,000 tested, 0.85% active;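 active = inhibition or corrected inhibition above about 18%, plus a signal ratio from 0.5 to 1.5, limit read from the data, passing the limit was not always enough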
DDE Tn6 FP inh = inhibitors of Tn6 peptide binding to human fibrin DD(E). Fibrin DD(E) TRITC-Tn6 fluorescence polarization displacement. inhibition, % at 8.3 µM. 370,000 tested, 0.21% active;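 active = inhibition above a per-campaign cutoff: mean of compounds within control limits plus 3 SD, cut at about 15% in these data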;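 also: 0% = median of all compound wells on the plate and 100% = blocking peptide control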
PLCg1 inh = inhibitors of human phospholipase C gamma1 | purified PLC-gamma1, fluorogenic substrate, fluorescence | 370,000 tested, 0.84% active | inhibition, % at 12.2 µM; in the data active = inhibition above about 9.5%
KLK7 act conf = proKLK7 activation, confirmation. shares compounds with KLK7 zymogen act. purified proKLK7, EDANS-DABCYL substrate fluorescence; scaled: vehicle 0, mature enzyme 100. activation, % at 7 µM. 3,200 tested, 68% active. AID 686949;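 active = activation, as change over the incubation, above the mean of all tested compounds plus 3 SD, cut at about 13% in these data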
EDANS-DABCYL int = fluorescence interference counter-screen for KLK7 activators; shares compounds with KLK7 zymogen act; EDANS-DABCYL substrate fluorescence interference, no enzyme, 4 h; solvent 0%, active enzyme control 100%; activation, % at 7 µM; 3,200 tested, 80% active;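 active = activation above the all-compound mean plus 3 SD, ignoring values outside control-based bounds, cut at about 4.8% in these data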;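 also: value is the 4 h activation minus the activation read at time zero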
An asterisk follows results filed as active.

How did COC(=O)C1=C(C)N(Cc2cccc(C(F)(F)F)c2)C(=NCc2ccc3c(c2)OCO3)NC1c1ccc(F)cc1 (configuration not stated) do in these assays?
KLK7 zymogen act: 0.4; PLCb3 inh: 0.0; DDE Tn7 FP inh: -4.8; DDE Tn6 FP inh: -4.5; PLCg1 inh: 6.6

Results for Cc1coc2c1c(C)cc1oc(=O)c(CC(=O)NCCCN3CCCC3=O)c(C)c12 ?
KLK7 zymogen act: 23.0*; PLCb3 inh: inactive; DDE Tn7 FP inh: 9.3; NRP1-CendR mod: -4.5; DDE Tn6 FP inh: 2.5; PLCg1 inh: inactive; KLK7 act conf: 4.2; EDANS-DABCYL int: 1.6

What do the screens show for `CC(CCN1CCC(C(O)(c2ccccc2)c2ccccc2)CC1)Oc1ccc(OC(F)(F)F)cc1` (configuration not stated)?
KLK7 zymogen act: 1.1; PLCb3 inh: 4.4; DDE Tn7 FP inh: 5.8; DDE Tn6 FP inh: 4.1; PLCg1 inh: 2.2

How did CCC(CC)C(=O)Nc1ccc(-c2cn3cccnc3n2)cc1 do in these assays?
KLK7 zymogen act: 61.5*; PLCb3 inh: inactive; DDE Tn7 FP inh: 4.2; NRP1-CendR mod: 5.9; DDE Tn6 FP inh: 2.2; PLCg1 inh: inactive; KLK7 act conf: 66.0*; EDANS-DABCYL int: 64.2*

Results for Cc1nc(N2CCN(C(=O)C3CCCCC3)CC2)c2c3c(sc2n1)CCCC3 ?
PLCb3 inh: -5.9; DDE Tn7 FP inh: 4.0; DDE Tn6 FP inh: -7.0; PLCg1 inh: -2.2

How did CCOc1ccc(-c2nc(CSCC(=O)NC3CCC3)c(C)o2)cc1 do in these assays?
PLCb3 inh: -3.2; DDE Tn7 FP inh: 0.1; DDE Tn6 FP inh: 5.5; PLCg1 inh: -2.1

Results for Cc1c(Br)c(=O)oc2c(Br)c(O)ccc12 ?
KLK7 zymogen act: 25.6*; PLCb3 inh: -475.4; DDE Tn7 FP inh: -4.0; NRP1-CendR mod: -10.6; DDE Tn6 FP inh: 5.5; PLCg1 inh: -335.2; KLK7 act conf: 15.4*; EDANS-DABCYL int: 24.9*

Results for CCCc1cc(=O)oc2c3c(cc(OCC(=O)NCCCn4ccnc4)c12)OC(C)(C)CC3 ?
KLK7 zymogen act: 17.2*; PLCb3 inh: inactive; DDE Tn7 FP inh: -1.4; NRP1-CendR mod: 0.7; DDE Tn6 FP inh: 4.6; PLCg1 inh: inactive; KLK7 act conf: -37.2; EDANS-DABCYL int: -40.5

What do the screens show for `O=S1(=O)c2ccc(Br)cc2OC[C@@H](c2ccccc2)N1Cc1cn(Cc2ccccc2)nn1`?
KLK7 zymogen act: 0.1; PLCb3 inh: 4.9; DDE Tn7 FP inh: -3.4; DDE Tn6 FP inh: 4.8; PLCg1 inh: 0.4

Results for CCOC(=O)c1cc2c(=O)n3ccccc3nc2n(CCCOC)c1=NC(C)=O ?
KLK7 zymogen act: 61.9*; PLCb3 inh: inactive; DDE Tn7 FP inh: -4.9; NRP1-CendR mod: -3.8; DDE Tn6 FP inh: -4.2; PLCg1 inh: inactive; KLK7 act conf: 7.0; EDANS-DABCYL int: 7.2*

How did COC(=O)c1cn(-c2ccc3c(c2)[C@]2(CC(=O)N(C)C2c2ccccc2)C(=O)N3CC(C)C)nn1 (some centres not stated) do in these assays?
KLK7 zymogen act: 0.6; PLCb3 inh: 0.9; DDE Tn7 FP inh: 0.7; DDE Tn6 FP inh: -1.6; PLCg1 inh: -2.3

How did Nc1c2c(nc3ccccc13)N(c1ccccc1)CC2 do in these assays?
KLK7 zymogen act: 69.7*; PLCb3 inh: inactive; DDE Tn7 FP inh: -2.3; NRP1-CendR mod: -1.0; DDE Tn6 FP inh: -2.2; PLCg1 inh: inactive; KLK7 act conf: 19.6*; EDANS-DABCYL int: 21.0*

Results for CCc1cc2c(nc1CC)CCCN2CCOC ?
KLK7 zymogen act: 28.6*; PLCb3 inh: -398.2; DDE Tn7 FP inh: 5.0; DDE Tn6 FP inh: -1.7; PLCg1 inh: -304.7; KLK7 act conf: -9.7; EDANS-DABCYL int: -9.5

How did O=S(=O)(c1ccccc1F)N1CCC(c2nc3ccccc3o2)CC1 do in these assays?
KLK7 zymogen act: 0.5; PLCb3 inh: 5.9; DDE Tn7 FP inh: -3.4; DDE Tn6 FP inh: -0.3; PLCg1 inh: 1.2

Results for CCOC(=O)N1CCc2[nH]c3ccc(C)cc3c2C1 ?
KLK7 zymogen act: 16.6*; PLCb3 inh: -97.1; DDE Tn7 FP inh: 3.2; NRP1-CendR mod: 23.7; DDE Tn6 FP inh: -4.0; PLCg1 inh: -61.3; KLK7 act conf: 22.8*; EDANS-DABCYL int: 23.5*

How did O=C(C1CCCO1)N1CCN(C2=Nc3ccccc3Sc3ccccc32)CC1 (configuration not stated) do in these assays?
KLK7 zymogen act: -0.5; PLCb3 inh: 5.7; DDE Tn7 FP inh: -6.8; DDE Tn6 FP inh: 0.3; PLCg1 inh: 6.5

What do the screens show for `CCCOc1ccc(-c2c(C(=O)N/N=C/c3ccc(OC)cc3)nnn2-c2nonc2N)cc1`?
KLK7 zymogen act: 56.7*; PLCb3 inh: -15.7; DDE Tn7 FP inh: 2.1; NRP1-CendR mod: -11.2; DDE Tn6 FP inh: -5.0; PLCg1 inh: -17.0; KLK7 act conf: -462.5; EDANS-DABCYL int: -364.7

Results for OCCCc1nc2n(n1)C(c1ccccc1Cl)C=C(c1cccs1)N2 (configuration not stated) ?
NRP1-CendR mod: -107.0

Results for CC(C)CN1CCC(=O)N([C@H](COc2ccccc2)Cc2ccccc2)CC1 ?
KLK7 zymogen act: 0.2; PLCb3 inh: 3.1; DDE Tn7 FP inh: 6.0; NRP1-CendR mod: -1.6; DDE Tn6 FP inh: 10.9; PLCg1 inh: 0.2

What do the screens show for `COCCn1c(SCc2cc(=O)n3ccsc3n2)nnc1-c1ccncc1`?
KLK7 zymogen act: -0.3; PLCb3 inh: -5.7; DDE Tn7 FP inh: 2.6; NRP1-CendR mod: -9.8; DDE Tn6 FP inh: -1.7; PLCg1 inh: 0.7

Results for CC(=O)Oc1cc(OC(C)=O)c2c(=O)c(-c3ccc4c(c3)OCCCO4)c(C)oc2c1 ?
KLK7 zymogen act: 29.5*; PLCb3 inh: -302.6; DDE Tn7 FP inh: -2.1; NRP1-CendR mod: -3.3; DDE Tn6 FP inh: -0.2; PLCg1 inh: -218.8; KLK7 act conf: 169.0*; EDANS-DABCYL int: 137.3*

What do the screens show for `O=C(NCCN1C(=O)C2C3C=CC(C3)C2C1=O)c1cc(F)cc(F)c1` (configuration not stated)?
KLK7 zymogen act: 0.0; PLCb3 inh: 0.7; DDE Tn7 FP inh: 0.7; DDE Tn6 FP inh: 1.5; PLCg1 inh: -0.8

Results for COCC(=O)N(C)c1nnc(-c2cnc(C)cn2)s1 ?
KLK7 zymogen act: 16.6*; PLCb3 inh: -16.6; DDE Tn7 FP inh: 2.4; NRP1-CendR mod: 5.8; DDE Tn6 FP inh: 3.1; PLCg1 inh: -13.3; KLK7 act conf: 69.9*; EDANS-DABCYL int: 81.4*

Screening results: PubChem, several laboratories
